Drawing on ChEMBL document CHEMBL1155262, “A new class of anticonvulsants possessing 6 Hz activity: 3,4-dialkyloxy thiophene bishydrazones” (Eur J Med Chem, 2009), this text covers Activity for five compounds.

Series [1] has as its system Mus musculus. Kind of series: Anticonvulsant activity in mouse CF1 albino assessed as inhibition of subcutaneous metrazole-induced seizure at 300 mg/kg, ip after 0.5 hrs. Also noted: dose 300 mg/kg. It is filed as functional, organism-based.
Series [2] has as its system Mus musculus. Kind of series: Anticonvulsant activity in mouse CF1 albino assessed as inhibition of maximal electric shock-induced seizure at 300 mg/kg, ip after 4 hrs. It is filed as functional, organism-based. Also noted: dose 300 mg/kg. The method, boiled down:
(§1)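 Male CF-1 albino mice (18–25 g); compound suspended in 0.5% methyl cellulose/water or PEG 200, given i.p. at 30, 100 and 300 mg/kg (0.01 mL/g). Tested 0.5 or 4 h after dosing. Protection = abolition of hind limb tonic extensor component of MES seizure.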

For series [3], the system named is Mus musculus. Kind of series: Anticonvulsant activity in mouse CF1 albino assessed as inhibition of minimal electric shock-induced seizure at 30 mg/kg, ip after 2 hrs. It counts as functional, organism-based. Set-up: dose 30 mg/kg. The method in brief:
(§2)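 6 Hz psychomotor seizure model in male CF-1 albino mice dosed i.p. Four mice per time point (0.25, 0.5, 1, 2, 4 h) received corneal-electrode current of 32 mA for 3 s. Untreated mice show a minimal clonic phase followed by stereotyped automatistic behaviour. Results given as number protected out of 4.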

The test system of series [4] is Mus musculus. Kind of series: Anticonvulsant activity in mouse CF1 albino assessed as inhibition of minimal electric shock-induced seizure at 30 mg/kg, ip after 4 hrs. It is filed as functional, organism-based. Also noted: dose 30 mg/kg. The method, boiled down:
as §2

Series [5] relates to Mus musculus. Kind of series: Neurotoxicity against mouse CF1 albino assessed as minimal motor impairment at 300 mg/kg, ip after 0.5 hrs by rotord test. It is filed as toxicity, organism-based. Also noted: dose 300 mg/kg, route intraperitoneal. As to conditions: in vivo. The method, boiled down:
(§3)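 Rotorod minimal motor impairment in male CF-1 albino mice (18–25 g) after i.p. dosing at 30, 100 or 300 mg/kg in 0.5% methyl cellulose/water or PEG 200. Mice placed on a rod rotating at 6 rpm at 0.5 or 4 h. Value is minimum dose causing impairment in at least one mouse.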

For series [6], the system named is Mus musculus. Kind of series: Anticonvulsant activity in mouse CF1 albino assessed as inhibition of subcutaneous metrazole-induced seizure at 300 mg/kg, ip after 4 hrs. It is filed as functional, organism-based. Also noted: dose 300 mg/kg.
Series [7] relates to Mus musculus. Kind of series: Anticonvulsant activity in mouse CF1 albino assessed as inhibition of minimal electric shock-induced seizure at 100 mg/kg, ip after 4 hrs. It is filed as functional, organism-based. Set-up: dose 100 mg/kg. The method, boiled down: as §2
Series [8] deals with Mus musculus. Kind of series: Neurotoxicity against mouse CF1 albino assessed as minimal motor impairment at 300 mg/kg, ip after 4 hrs by rotord test. It counts as toxicity, organism-based. Also noted: dose 300 mg/kg, route intraperitoneal. As to conditions: in vivo. The method in brief:
as §3

The subject of series [9] is Mus musculus. Kind of series: Anticonvulsant activity in ip dosed mouse CF1 albino assessed as inhibition of maximal electric shock-induced seizure after 0.5 hrs. It is filed as functional. The method, boiled down:
as §1

Series [10] relates to Mus musculus. Kind of series: Anticonvulsant activity in ip dosed mouse CF1 albino assessed as inhibition of subcutaneous metrazole-induced seizure after 0.5 hrs. It counts as functional.
Series [11] has as its system Mus musculus. Kind of series: Anticonvulsant activity in mouse CF1 albino assessed as inhibition of maximal electric shock-induced seizure at 300 mg/kg, ip after 0.5 hrs. It is filed as functional, organism-based. Set-up: dose 300 mg/kg. The method, boiled down: as §1
The subject of series [12] is Mus musculus. Kind of series: Anticonvulsant activity in mouse CF1 albino assessed as inhibition of minimal electric shock-induced seizure at 100 mg/kg, ip after 0.25 hrs. It counts as functional, organism-based. Set-up: dose 100 mg/kg. The method in brief:
as §2

The subject of series [13] is Mus musculus. Kind of series: Anticonvulsant activity in mouse CF1 albino assessed as inhibition of minimal electric shock-induced seizure at 60 mg/kg, ip after 1 hr. Set-up: dose 60 mg/kg. It is filed as functional, organism-based. The method, boiled down: as §2
Series [14] relates to Mus musculus. Kind of series: Anticonvulsant activity in mouse CF1 albino assessed as inhibition of minimal electric shock-induced seizure at 60 mg/kg, ip after 0.5 hrs. Also noted: dose 60 mg/kg. It is filed as functional, organism-based. The method in brief: as §2
For series [15], the system named is Mus musculus. Kind of series: Anticonvulsant activity in mouse CF1 albino assessed as inhibition of minimal electric shock-induced seizure at 60 mg/kg, ip after 0.25 hrs. Also noted: dose 60 mg/kg. It counts as functional, organism-based. The method in brief: as §2
Series [16] has as its system Mus musculus. Kind of series: Anticonvulsant activity in mouse CF1 albino assessed as inhibition of minimal electric shock-induced seizure at 100 mg/kg, ip after 1 hr. Also noted: dose 100 mg/kg. It counts as functional, organism-based. The method, boiled down:
as §2

Series [17] relates to Mus musculus. Kind of series: Anticonvulsant activity in mouse CF1 albino assessed as inhibition of minimal electric shock-induced seizure at 60 mg/kg, ip after 2 hrs. It is filed as functional, organism-based. Set-up: dose 60 mg/kg. The method, boiled down:
as §2

Series [18] has as its system Mus musculus. Kind of series: Anticonvulsant activity in mouse CF1 albino assessed as inhibition of minimal electric shock-induced seizure at 60 mg/kg, ip after 4 hrs. It counts as functional, organism-based. Also noted: dose 60 mg/kg. The method in brief: as §2
In series [19] the test system is Mus musculus. Kind of series: Anticonvulsant activity in mouse CF1 albino assessed as inhibition of minimal electric shock-induced seizure at 100 mg/kg, ip after 0.5 hrs. It counts as functional, organism-based. Also noted: dose 100 mg/kg. The method, boiled down:
as §2

Series [20] deals with Mus musculus. Kind of series: Anticonvulsant activity in ip dosed mouse CF1 albino assessed as inhibition of subcutaneous metrazole-induced seizure after 4 hrs. It counts as functional.
Series [21] concerns Mus musculus. Kind of series: Anticonvulsant activity in mouse CF1 albino assessed as inhibition of minimal electric shock-induced seizure at 30 mg/kg, ip after 0.25 hrs. It counts as functional, organism-based. Set-up: dose 30 mg/kg. The method, boiled down: as §2
The test system of series [22] is Mus musculus. Kind of series: Anticonvulsant activity in mouse CF1 albino assessed as inhibition of minimal electric shock-induced seizure at 30 mg/kg, ip after 1 hr. It is filed as functional, organism-based. Set-up: dose 30 mg/kg. The method, boiled down:
as §2

For series [23], the system named is Mus musculus. Kind of series: Anticonvulsant activity in mouse CF1 albino assessed as inhibition of minimal electric shock-induced seizure at 30 mg/kg, ip after 0.5 hrs. It is filed as functional, organism-based. Set-up: dose 30 mg/kg. The method in brief: as §2
The test system of series [24] is Mus musculus. Kind of series: Anticonvulsant activity in mouse CF1 albino assessed as inhibition of minimal electric shock-induced seizure at 50 mg/kg, ip after 1 hr. It is filed as functional, organism-based. Set-up: dose 50 mg/kg. The method, boiled down:
as §2

The subject of series [25] is Mus musculus. Kind of series: Anticonvulsant activity in mouse CF1 albino assessed as inhibition of minimal electric shock-induced seizure at 50 mg/kg, ip after 0.25 hrs. It counts as functional, organism-based. Also noted: dose 50 mg/kg. The method, boiled down:
as §2

The subject of series [26] is Mus musculus. Kind of series: Anticonvulsant activity in mouse CF1 albino assessed as inhibition of minimal electric shock-induced seizure at 50 mg/kg, ip after 2 hrs. It is filed as functional, organism-based. Also noted: dose 50 mg/kg. The method, boiled down: as §2
Series [27] deals with Mus musculus. Kind of series: Anticonvulsant activity in mouse CF1 albino assessed as inhibition of minimal electric shock-induced seizure at 50 mg/kg, ip after 0.5 hrs. It is filed as functional, organism-based. Also noted: dose 50 mg/kg. The method in brief: as §2
In series [28] the test system is Mus musculus. Kind of series: Anticonvulsant activity in mouse CF1 albino assessed as inhibition of minimal electric shock-induced seizure at 50 mg/kg, ip after 4 hrs. It counts as functional, organism-based. Also noted: dose 50 mg/kg. The method, boiled down: as §2

Each structure is given as a SMILES string. Active and inactive are the calls of the source. The calls are words filed in the database; no cut-off is given here.

For the compound `C/C(=N\NC(=O)c1sc(C(=O)N/N=C(\C)c2cccs2)c2c1OCCO2)c1cccs1`, the result in [1], in [2], in series [3], in [4], in series [6] and in series [7] was inactive. Also, the Activity result was “Not Active” in series [5], “Not Active” in series [8] and 300 mg/kg in [9].
For `O=C(N/N=C/c1ccc2c(c1)Cc1ccccc1-2)c1sc(C(=O)N/N=C/c2ccc3c(c2)Cc2ccccc2-3)c2c1OCCO2`, the outcome in [2], in [6] and in series [11] was inactive. Also, the Activity result in series [5] was “Not Active”; in [10], 300 mg/kg; in series [8], “Not Active”.
As to `CCCCCCCOc1c(C(=O)N/N=C/c2ccc([N+](=O)[O-])cc2)sc(C(=O)N/N=C/c2ccc([N+](=O)[O-])cc2)c1OCCCCCCC`, the outcome in [12], in [13], in series [14], in series [15], in series [16] and in [17] was inactive. Besides, the outcome in [7] and in series [18] was inactive. In [19], the result was Active.
As to `O=C(N/N=C/c1ccccc1)c1sc(C(=O)N/N=C/c2ccccc2)c(OCc2ccccc2)c1OCc1ccccc1`, the result in series [1], in series [2], in series [3], in series [21], in series [22] and in series [23] was inactive. Besides, the Activity in series [20] is 300 mg/kg; in series [5], “Not Active”; in series [8], “Not Active”; in series [9] it was 300 mg/kg.
Regarding `CCCCCCCOc1c(C(=O)N/N=C/c2ccccc2)sc(C(=O)N/N=C/c2ccccc2)c1OCCCCCCC`, the result in series [2], in series [24], in series [25], in series [26], in series [6] and in series [7] was inactive. Also, the outcome in series [27], in [28] and in series [11] was inactive. The Activity result is “Not Active” in series [5], 300 mg/kg in series [10] and “Not Active” in series [8].
